# Screening results (PubChem BioAssay)
# TCR-CD3 inh: inhibitors of human TCR-CD3 interaction; TAMRA-labeled TCR probe fluorescence, biochemical; 360,000 tested, 0.37% active; inhibition, % at 9.4 µM; in the data active = inhibition above about 19%;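 note: recombinant mutant TCR 2C K166C tagged with TAMRA read by polarization; 0% = receptor in buffer alone and 100% = receptor with positive control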
# PRMT1 FP inh: inhibitors of human PRMT1; inhibition, % at 2.79 µM; recombinant PRMT1, activity-based probe fluorescence polarization; 370,000 tested, 1.3% active; AID 652257;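 active = inhibition above about 21% made by adding two undisclosed values, limit read from the data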
# Target sequence (Q99873 whole entry, looked up): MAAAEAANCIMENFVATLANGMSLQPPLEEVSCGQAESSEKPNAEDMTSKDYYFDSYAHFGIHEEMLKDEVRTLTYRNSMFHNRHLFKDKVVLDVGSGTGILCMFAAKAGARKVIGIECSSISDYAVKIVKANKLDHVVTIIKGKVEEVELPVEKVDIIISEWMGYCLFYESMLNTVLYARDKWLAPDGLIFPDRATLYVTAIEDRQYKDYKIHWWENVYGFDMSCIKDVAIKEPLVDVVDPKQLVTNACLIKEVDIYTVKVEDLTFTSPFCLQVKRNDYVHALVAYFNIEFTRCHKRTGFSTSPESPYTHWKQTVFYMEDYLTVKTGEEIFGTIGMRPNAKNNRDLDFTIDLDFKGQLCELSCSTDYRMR
# SIAE inh: blocks human sialic acid acetylesterase; Q9HAT2; SIAE FP-Rh probe binding, fluorescence polarization; 370,000 tested, 0.69% active; AID 1053197; inhibition, % at 9.66 µM;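 active = inhibition above a cutoff: mean of compounds within the control limits plus 3 SD of those, cut at about 17% in these data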;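 note: 0% = plate median of compound wells and 100% = probe without SIAE protein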
# HTRA1 inh: HTRA1 (human) protease inhibition | Q92743 | recombinant HTRA1, FP-rhodamine activity-based probe, fluorescence polarization | inhibition, % at 5.96 µM | 340,000 tested, 0.5% active | AID 504803; in the data active = inhibition above about 36%;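 note: 0% = enzyme with DMSO and 100% = wells lacking enzyme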
# ABHD4 inh: inhibitors of mouse ABHD4; Q8VD66; purified mABHD4, FP-Rh probe fluorescence polarization; inhibition, % at 8.92 µM; 370,000 tested, 0.54% active; AID 720543;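 active = inhibition exceeding the mean over every tested compound plus 3 SD, cut at about 30% in these data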;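 note: 0% = plate median of compound wells and 100% = S159A mutant with DMSO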
#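 Test system: mABHD4 protein; Read-out basis: % inhibition; Incubation: 45 min + 60 min at 25 °C; Repeats: single replicate; Technique: fluorescence polarization with parallel and perpendicular emission, 525/598 nm; Compound: 8.92 µM, single dose; Benchmarks: full inhibition S159A mutant plus DMSO, zero as sample-well median.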
# mABHD4 conf: confirmation of mouse ABHD4 inhibitors; shares compounds with ABHD4 inh; purified mABHD4, FP-Rh probe fluorescence polarization; inhibition, % at 8.92 µM; 1,800 tested, 55% active; AID 720658;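 active = mean inhibition across replicates above the hit cutoff set in the primary screen, cut at about 30% in these data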;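 note: 0% = wild-type ABHD4 with DMSO and 100% = catalytically dead S159A mutant with DMSO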
# The depositor's hits bear a star; . = no result shown. An excerpt weighted towards active compounds, which were near 2.6% of everything screened.
SMILES,TCR-CD3 inh,PRMT1 FP inh,SIAE inh,HTRA1 inh,ABHD4 inh,mABHD4 conf
COC(=O)C1=C(C)N(Cc2ccccc2C(F)(F)F)C(=NCc2ccc(OC)cc2)NC1c1ccccc1 (stereo unspecified),4.4,0.7,9.0,.,13.5,.
COc1ccccc1CNc1nc(NCCOc2ccccc2)c2sccc2n1,9.8,-5.4,6.3,.,37.1*,40.4*
Cc1ccccc1Cc1c(C)nc2c(C(=O)N3CCN(Cc4ccc5c(c4)OCO5)CC3)cnn2c1C,4.4,-0.2,-0.1,-0.2,26.6,.
Cc1ccccc1CN1[C@@H](C)[C@H](c2ccccc2)Oc2cccc(NCC(C)C)c2S1(=O)=O,0.7,-8.3,1.1,.,3.1,.
CCc1cc([N+](=O)[O-])cc(CC)c1N,4.8,-1.3,-2.4,-4.4,-5.2,.
O=S(=O)(Nc1ccc(N=Nc2ccccc2)cc1)c1ccccc1,-1.3,-1.5,8.4,-6.2,-33.0,.
O=C1CN(S(=O)(=O)c2cc(Br)ccc2Br)CCN1,7.1,-6.8,-1.1,10.1,0.8,.
CC(C)(C)c1ccc(C(=O)N/C(=C\c2cccc([N+](=O)[O-])c2)C(=O)Nc2cccc(C(=O)O)c2)cc1,0.6,1.3,-2.5,-26.7,33.3*,31.2*
CCN(CC)S(=O)(=O)c1ccc(N2CCOCC2)c(NC(=O)c2cccc3c(=O)c(C)c(-c4ccccc4)oc23)c1,-4.6,-1.1,-17.7,-41.8,32.6*,37.5*
Oc1ccccc1N=Cc1sc2ccccc2c1Cl,6.0,5.6,11.7,6.1,32.4*,-5.9
O=C(NC1CCCCCCC1)c1ccccc1O,-1.6,-3.4,7.1,-7.8,-4.3,.
CCOC(=O)C1=C(C)N=C2c3ccccc3C(=O)C2C1c1ccccc1 (stereo unspecified),-3.3,0.6,1.7,-0.8,33.9*,37.2*
O=C1NC[C@H](Cc2ccc(O)cc2)N(CCc2cc(C(F)(F)F)cc(C(F)(F)F)c2)C1=O,-1.4,1.3,5.2,.,10.0,.
CN(CC(=O)Nc1cccc(F)c1)C(=O)c1ccccc1CCc1ccccc1,1.9,-2.3,3.9,-36.8,36.0*,-20.0
CC[C@@H](C)[C@@H]1CN([C@@H](CN2CCC[C@H]2CN2C(N)=NC[C@H]2CC(C)C)C(C)C)C(=N)N1CCc1ccc(Cl)c(Cl)c1,-7.5,2.4,6.4,8.6,34.9*,46.5*
CC(C)C[C@H]1CNC(=O)C(=O)N1C[C@@H]1CCCN1C[C@H](Cc1ccccc1)N1C[C@H](CC(C)C)N(CC2CCCCC2)C(=O)C1=O,-3.4,3.4,8.6,.,-12.4,.
CNC[C@H](Cc1ccccc1)NC[C@@H](Cc1cccc2ccccc12)NCCc1ccc(C)cc1,2.1,4.5,-0.3,0.6,49.4*,48.6*
NS(=O)(=O)c1ccc(NC2=CC(=O)C(=O)c3ccccc32)cc1,-5.3,15.8,5.1,14.4,30.6*,8.9
O=C(O)c1cc(-c2c[nH]c3ccccc23)nc2ccc3ccccc3c12,2.4,4.0,-3.1,-10.5,30.8*,16.4
CCC[C@@H](CN1CCC[C@H]1CN1C(N)=NC[C@H]1CC(C)C)N1C[C@@H](Cc2ccccc2)N(CCc2ccc(Cl)c(Cl)c2)C1=N,-2.1,5.3,10.4,17.4,30.3*,35.5*
NC(=O)c1cccc2c1-c1ccccc1/C2=N/NC(N)=S,2.9,2.4,7.4,12.3,2.0,.
COc1ccc(Cc2c(-c3ccc(OC)c(OC)c3)nc3ccc(C)cn23)c(C)c1,-4.1,3.3,5.7,.,-4.6,.
CCN(CC)C(=O)Oc1ccc(Cl)c2cccnc12,2.1,-5.2,-1.4,-17.7,2.2,.
Cc1ccccc1NC(=S)N(C)Cc1cn(C)c2ccccc12,0.0,-2.4,0.6,0.1,-1.5,.
CC(=NNc1nc2ccccc2s1)c1ncccn1,-4.9,4.0,-6.7,15.6,34.9*,26.6
SMILES,TCR-CD3 inh,PRMT1 FP inh,SIAE inh,HTRA1 inh,ABHD4 inh,mABHD4 conf
CCOC(=O)N1CCN(C(=O)COC(=O)CNC(=O)c2ccc(C)cc2)CC1,5.3,6.8,5.6,-2.2,2.8,.
Clc1cc2cccnc2c2ncccc12,-1.1,0.3,3.9,-8.7,5.8,.
COc1ccccc1N1CCN(CC(O)COc2ccc(C)cc2C)CC1 (stereo unspecified),-3.3,-3.5,-4.6,1.0,8.5,.
COc1cc(/C=N/NC(=S)NCCc2ccccc2)cc(OC)c1OC,-1.6,-5.4,8.9,-27.6,22.4,.
COC(=O)CCC(=O)Nc1ccc(Cl)c(Cl)c1,-10.1,11.3,-10.7,-4.3,-13.1,.
O=C(CCCl)Nc1nc2c(s1)CCc1ccccc1-2,6.1,3.4,1.5,-5.4,5.0,.
CN(C)c1cccc(O)c1,13.8,6.4,4.3,16.2,51.1*,4.9
CCOc1cc2c(c3c1C(c1ccccc1)N(S(=O)(=O)c1ccc(C)cc1)C3)C(=O)C=CC2=O (stereo unspecified),0.4,6.0,5.4,.,48.0*,59.9*
O=Cc1ccc(C(=O)OCC(=O)NC(=O)Nc2ccccc2F)cc1,.,.,.,-44.0,.,.
CCOC(=O)c1c(C)oc2ccc(OC(=O)N3CCOCC3)cc12,5.7,-1.8,2.4,-1.7,39.8*,39.8*
CCc1ccc(OCC(=O)Nc2ccc(N3CCN(C(=O)c4ccccc4)CC3)cc2)cc1,-6.0,0.3,4.3,-5.5,58.3*,6.5
CCOc1ccccc1N1CN(C2CCCCC2)CNC1=S,-5.5,-0.4,4.8,.,70.2*,0.6
Cc1cc(=O)oc2cc(OCC(=O)Nc3ccccc3C(=O)O)ccc12,0.9,2.7,-4.0,1.2,35.2*,39.2*
CC(C)(O)C#Cc1ccc(CN2CCN(Cc3ccsc3)C(CCO)C2)s1 (stereo unspecified),6.9,-1.5,2.0,5.2,93.1*,-3.4
CCc1c(-c2ccccc2)ncn1CCc1ccccc1OC,2.5,1.1,-3.7,.,7.3,.
COC(=O)c1c(C)oc2c1cc(NS(=O)(=O)c1ccc(C(=O)O)cc1)c1ccccc12,-2.5,13.7,-14.2,-20.3,34.4*,21.3
COc1cc(/C=N/NC(=S)NC2CC3C=CC2C3)cc(OC)c1OC (stereo unspecified),-6.7,-3.4,12.1,.,29.7*,37.8*
O=C(NCCc1ccccc1)c1ccc2c(c1)N(Cc1ccccc1)C(=O)CS2=O (stereo unspecified),6.7,13.2,-6.0,-9.2,-6.2,.
CCOC(=O)c1ccc(NC2=CC(=O)C(=O)c3ccccc32)cc1,15.4,6.8,7.4,8.7,30.0*,43.7*
COc1ccccc1NS(=O)(=O)c1ccc(O)c(C(=O)OCC(=O)N2c3ccccc3CC2C)c1 (stereo unspecified),-4.0,-0.5,-5.5,-12.8,34.9*,28.6
COCCCNC(=O)Cn1cnc2c(OCc3ccccc3)ncnc21,3.6,-3.4,-3.6,4.4,0.1,.
Cc1nn(-c2ccccc2)c(C)c1C(=O)OCC(=O)Nc1ccccc1Cl,-4.7,4.0,8.5,1.8,-9.5,.
CN(C)c1nc2ncn(Cc3ccccc3)c2c(=O)[nH]1,1.9,-2.1,-1.9,2.2,6.7,.
CCc1ccc(NC2=CC(=O)CC(c3ccco3)C2)cc1 (stereo unspecified),-7.6,5.1,-1.6,0.8,37.5*,12.0
CC(=O)Nc1scc(C)c1-c1nc2ccccc2s1,-6.9,2.1,-5.4,-15.3,-8.8,.
CC1(C)CC(NC(=O)c2cccc(Cl)c2)CC(C)(C)N1,-1.3,1.2,-15.2,-5.6,2.7,.
